According to ChEMBL document CHEMBL1140166, “Discovery of 1,4-substituted piperidines as potent and selective inhibitors of T-type calcium channels” (J Med Chem, 2008):
Blank lines part the entries; values can stand above or below the molecule they belong to.

Experiments:
[1] = Bioavailability in Wistar albino rat; type: ADME, organism-based; conditions: in vivo
[2] = Dissociation constant, pKa of the compound; type: physicochemical
Procedure, shortened: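 pKa was measured by potentiometric titration; calculated pKa values were also given from a pKa database.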

[3] = Ratio of drug level from cerebrospinal fluid to plasma in rat at 10 mg/kg, po after 9 hrs; type: ADME, organism-based, CSF/Plasma; set-up: dose 10 mg/kg, route oral
Procedure, shortened: (§1)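 Rats given a single oral 10 mpk dose; brain, plasma and CSF levels measured; brain/plasma and CSF/plasma concentration ratios taken at 9 h after oral dosing.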

[4] = Cmax in Sprague-Dawley rat at 10 mg/kg, po; type: ADME, organism-based; set-up: dose 10 mg/kg, route oral; conditions: in vivo
[5] = Plasma clearance in Sprague-Dawley rat at 2 mg/kg, iv; type: ADME, organism-based; set-up: dose 2 mg/kg, route intravenous
[6] = AUC in Beagle dog at 3 mg/kg, po; type: ADME, organism-based, Canis lupus familiaris; set-up: dose 3 mg/kg, route oral; conditions: plasma
[7] = Half life in Beagle dog at 1 mg/kg, iv; type: ADME, organism-based, Canis lupus familiaris; set-up: dose 1 mg/kg, route intravenous; conditions: in vivo
[8] = Half life in Sprague-Dawley rat at 2 mg/kg, iv; type: ADME, organism-based; set-up: dose 2 mg/kg, route intravenous; conditions: in vivo
[9] = Oral bioavailability in Sprague-Dawley rat at 10 mg/kg; type: ADME, organism-based; conditions: in vivo
[10] = Cmax in Sprague-Dawley rat at 1 mg/kg, po; type: ADME, organism-based; set-up: dose 1 mg/kg, route oral; conditions: in vivo
[11] = Cmax in rhesus monkey at 3 mg/kg, po; type: ADME, organism-based, Macaca mulatta; set-up: dose 3 mg/kg, route oral; conditions: in vivo
[12] = AUC in Sprague-Dawley rat at 1 mg/kg, po; type: ADME, organism-based; set-up: dose 1 mg/kg, route oral; conditions: plasma
[13] = AUC in Sprague-Dawley rat at 0.3 mg/kg, po; type: ADME, organism-based; set-up: dose 0.3 mg/kg, route oral; conditions: plasma
[14] = Plasma clearance in rhesus monkey at 1 mg/kg, iv; type: ADME, organism-based, Macaca mulatta; set-up: dose 1 mg/kg, route intravenous
[15] = Half life in rhesus monkey at 1 mg/kg, iv; type: ADME, organism-based, Macaca mulatta; set-up: dose 1 mg/kg, route intravenous; conditions: in vivo
[16] = Ratio of drug level from brain to plasma in rat at 10 mg/kg, po after 9 hrs; type: ADME, organism-based; set-up: dose 10 mg/kg, route oral; procedure, shortened: as §1
[17] = AUC in Sprague-Dawley rat at 10 mg/kg, po; type: ADME, organism-based; set-up: dose 10 mg/kg, route oral; conditions: plasma
[18] = AUC in rhesus monkey at 3 mg/kg, po; type: ADME, organism-based, Macaca mulatta; set-up: dose 3 mg/kg, route oral; conditions: plasma
[19] = Cmax in Beagle dog at 3 mg/kg, po; type: ADME, organism-based, Canis lupus familiaris; set-up: dose 3 mg/kg, route oral; conditions: in vivo
[20] = Oral bioavailability in Beagle dog at 3 mg/kg; type: ADME, organism-based, Canis lupus familiaris; conditions: in vivo
[21] = Oral bioavailability in rhesus monkey at 3 mg/kg; type: ADME, organism-based, Macaca mulatta; conditions: in vivo
[22] = Plasma clearance in Beagle dog at 1 mg/kg, iv; type: ADME, organism-based, Canis lupus familiaris; set-up: dose 1 mg/kg, route intravenous

Compound: CC1(C)C[C@@H](CN2CCC(F)(CNC(=O)c3cc(Cl)cc(Cl)c3)CC2)CCO1
pKa [2]: 7.9

Compound: CC(C)(C)CCN1CC[C@H](CNC(=O)c2cc(Cl)cc(Cl)c2)[C@H](F)C1
Kp at 9 h [3]: 0.14
Cmax [4]: 432 nM
clearance [5]: 41 mL/min/kg
AUC [6]: 9.5 µM·h
half-life [7]: 10.8 h
half-life [8]: 4.9 h
bioavailability [9]: 30%
Cmax [10]: 33 nM
Cmax [11]: 184 nM
AUC [12]: 0.19 µM·h
AUC [13]: 0.01 µM·h
clearance [14]: 9.6 mL/min/kg
half-life [15]: 4.6 h
Kp at 9 h [16]: 9
AUC [17]: 3.1 µM·h
AUC [18]: 2.4 µM·h
pKa [2]: 7.9
Cmax [19]: 1180 nM
bioavailability [20]: 67%
bioavailability [21]: 18%
clearance [22]: 9.1 mL/min/kg

Compound: CC(C)(C)CCN1CC[C@@H](CNC(=O)c2cc(Cl)cc(Cl)c2)[C@H](F)C1 (relative stereo)
pKa [2]: 6.7

Results, then the molecule that gave them:

bioavailability [1]: 100%
pKa [2]: 8.7
Compound: CC(C)(C)CCN1CCC(CNC(=O)c2cc(Cl)cc(Cl)c2)CC1

pKa [2]: 8
Compound: CC(C)(C)C(=O)CN1CCC(CNC(=O)c2cc(Cl)cc(Cl)c2)CC1

pKa [2]: 7.6
Compound: CC(C)(C)NC(=O)CN1CCC(CNC(=O)c2cc(Cl)cc(Cl)c2)CC1

pKa [2]: 9.2
Compound: CC(C)(C)C(O)CN1CCC(CNC(=O)c2cc(Cl)cc(Cl)c2)CC1 (stereo not drawn)
